Tested on: MS2 coat protein
Assay: apparent Kd, MS2 coat protein; higher = weaker binding; RNA-MaP array; FMN 200 µM where present
Procedure, shortened: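 The apparent Kd is the median of filtered binding-curve fits, one per cluster, to green signal normalised to red-channel RNA signal and control-cluster median Fmax. The clusters were on Illumina sequencing chips, and stalled E. coli RNA polymerase had transcribed the designs on them. Titration used SNAP-549-labelled MS2 coat protein from 0.7 or 1.5 nM, doubling to 3 µM, without and then with constant ligand, in 100 mM Tris-HCl pH 7.5, 80 mM KCl, 4 mM MgCl2, BSA, DTT, yeast tRNA and Tween-20.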

[1] = designed as: OFF switch for flavin mononucleotide, no ligand
[2] = ligand present: flavin mononucleotide, designed as: OFF switch for flavin mononucleotide
[3] = designed as: ON switch for flavin mononucleotide, no ligand
[4] = ligand present: flavin mononucleotide, designed as: ON switch for flavin mononucleotide

## CCGCAUAUGCAGGAUAUCGUAUCGGAAACGAUACGAGAAGGGUAAACAUGAGGAUCACCCAUGUUCCUUAACGG
[1]
  apparent Kd: 18 nM
[2]
  apparent Kd: 16.5 nM

## CCGGAAACGGGUAGCUCACAUGAGGAUCACCCAUGUGAAACACAGGAUAUGGAUCCUAAUUGGAUCCAGAAGGGUGUGAGCUAC
[3]
  apparent Kd: 58 nM
[4]
  apparent Kd: 20.3 nM

## CCGGAAUUGCAGGAUAUAGGAGUCGAUAGACACCUAGAAGGGCAGACAUGAGGAUCACCCAUGUGUCCUACCGG
[1]
  apparent Kd: 18.6 nM
[2]
  apparent Kd: 31.2 nM

## CCGGAGACGGGUAGCCUGACAUGAGGAUCACCCAUGUGAUCCUAGGAUAUGGAUCCUAAUUGGAUCCAGAAGGAGGUUGGCUAC
[3]
  apparent Kd: 1210 nM
[4]
  apparent Kd: 392 nM

## CCGGAUAUGCAGGAUAUCGUAUCGGAUACGAUACGAGAAGGGUAUACAUGAGGAUCACCCAUGUGCCUUACCGG
[1]
  apparent Kd: 19.3 nM
[2]
  apparent Kd: 20 nM

## CCGGCUGCUGUGAGGAUAUGCCUGUGGGUGCGUGGGUAGAAGGCACAUGAGGAUCACCCAUGUCCUGCGGCUCC
[1]
  apparent Kd: 877 nM
[2]
  apparent Kd: 311 nM

## CCGGCUGCUGUGAGGAUAUGCCUGUGGGUGCGUGGGUAGAAGGCACAUGAGGAUCACCCAUGUCCUGCGGCUCG
[1]
  apparent Kd: 501 nM
[2]
  apparent Kd: 327 nM

## CCGUUCUGAGGAUAUCCACCCUCAUACAUGAGGAUCACCCAUGUUCACCCUUGGGUUCCCGGAGAAGGCAGUUUUC
[1]
  apparent Kd: 232 nM
[2]
  apparent Kd: 467 nM

## CCUAAGGAGACAGGAUAUAGCGUGGUGGCCGGGCUCCAACGGCGAGCGGCGCUAGAAGGGUCACUACAUGAGGAUCACCCAUGU
[3]
  apparent Kd: 10.2 nM
[4]
  apparent Kd: 10.9 nM

## CCUAGUUGGUAAGGAUAUCCUACACUGUUCUGACCCGUGCAAGCUACAUGAGGAUCACCCAUGUGGGAGAAGGUGCGUCGACGC
[1]
  apparent Kd: 24 nM
[2]
  apparent Kd: 24.9 nM

## CCUAUGUGAGGAUAUCACUGGUCUUCUCACUGGAUGACCAGUGAGAAGGCACAUGAGGAUCACCCAUGUCGGUG
[1]
  apparent Kd: 436 nM
[2]
  apparent Kd: 349 nM

## CCUAUUAGAAAAUAGACGAAGUGGCCAGAAGGUGAAUGCCACAUGAGGAUCACCCAUGUUUCGAUCAAGGAUAUGGUUUCUCAC
[3]
  apparent Kd: 630 nM
[4]
  apparent Kd: 203 nM

## CCUCAGUAAGGAUAUCAGCUUAUAAAGUUGGUAAUGAGAGCUGAGAAGGUACAUGAGGAUCACCCAUGUUAGUU
[1]
  apparent Kd: 21.4 nM
[2]
  apparent Kd: 66.3 nM

## CCUCAGUAAGGAUAUCAGCUUAUAAGGUUGGUAAUGAGAGCUGAGAAGGUACAUGAGGAUCACCCAUGUUAGUU
[1]
  apparent Kd: 27.1 nM
[2]
  apparent Kd: 95.7 nM

## CCUCAGUAAGGAUAUCAGCUUAUAGAGUUGGUAAUGAGAGCUGAGAAGGUACAUGAGGAUCACCCAUGUUAGUU
[1]
  apparent Kd: 21.8 nM
[2]
  apparent Kd: 57.3 nM

## CCUCAGUUAGGAUAUUACUAAUCACUAACCGGGCAACUGGGUAAGAAGGAACAUGAGGAUCACCCAUGUUACGU
[1]
  apparent Kd: 22.1 nM
[2]
  apparent Kd: 22.2 nM

## CCUCCCAAGUAAGGAUAUCGGCCAUAGUUAACUCGAGAAGGUACAUGAGGAUCACCCAUGUCGUCCCUACAGACUCCUCCCUCC
[1]
  apparent Kd: 9.19 nM
[2]
  apparent Kd: 9.15 nM

## CCUCGACGGUAGGAUAUCGUCAAACUAUUGUGAUGAGAAGGACUGACAUGAGGAUCACCCAUGUUAACGUGAUG
[1]
  apparent Kd: 18 nM
[2]
  apparent Kd: 26.2 nM

## CCUCUACAUGAGGAUCACCCAUGUGAGGAUAUGCGAGGCGCGCUCGAUGAGCACGCCGGUAGAAGGCAUGUGGU
[1]
  apparent Kd: 23.8 nM
[2]
  apparent Kd: 51.6 nM

## CCUGAGUCAGGAUAUUGUACCGGCCUGAAGCCAAGCCGACCCAAGAAGGGACAUGAGGAUCACCCAUGUGAAAA
[1]
  apparent Kd: 21.3 nM
[2]
  apparent Kd: 22.9 nM

## CCUGUCAGAGGAUAUGCAUCAGGGCUAUCCUCUAUCGCAGAACAUGAGGAUCACCCAUGUAGAAGGCUGUCAAA
[1]
  apparent Kd: 29.9 nM
[2]
  apparent Kd: 23.6 nM

## CCUUGUAGCGGAGGAUAUGGGCCUCACUCAGUCAAAGAGUGAGAAACAUGAGGAUCACCCAUGUCCCAGAAGGCCGCUGCUUGG
[3]
  apparent Kd: 17.8 nM
[4]
  apparent Kd: 12.8 nM

## CCUUGUAUUGAGGAUAUGCGCCGGCUCGCUGGCGCAGAAGGCGGCACAUGAGGAUCACCCAUGUCAGUUCGCGA
[1]
  apparent Kd: 9.34 nM
[2]
  apparent Kd: 12 nM

## CCUUUGCUAUAUACAUGAGGAUCACCCAUGUCCACUGACAGACAGGAUAUCCUUAGAAACUAGCAGGAGAAGGGUCAGUCAUAC
[3]
  apparent Kd: 263 nM
[4]
  apparent Kd: 328 nM

## CGAAACUACGAGAAGGACAUGUGGUCCUUCAGUUACAUGAGGAUCACCCAUGUAGGAUAUCGUAGUUUCAGGAUCGUGAGAUCA
[1]
  apparent Kd: 37.4 nM
[2]
  apparent Kd: 7 nM

## CGAAGUCCGUAGAAGGGUGACAUGAGGAUCACCCAUGUGCGAGCCGUGGGAGUCAGCGGCUCGCCACAGGAUAUACGGAGCACG
[3]
  apparent Kd: 30.6 nM
[4]
  apparent Kd: 26 nM

## CGAAUACGCGUGAGGAUAUCGUUCGAAUAUUGCGAUGAGAAGGCACAUGAGGAUCACCCAUGUAGGUAUCCUGG
[1]
  apparent Kd: 73.2 nM
[2]
  apparent Kd: 120 nM

Reference: the EternaBench riboswitch data
